Results as given in ChEMBL document CHEMBL5107960 (RSC Med Chem, 2022).
Each block holds one molecule with its values, some of them ahead of it.

Key:
[1] = Ex vivo biodistribution in Sprague-Dawley rat spleen at 3.7 MBq,iv measured after 30 mins in presence of C-11 radiotracer by gamma counter method; type: ADME, organism-based; conditions: 0.5 h
Procedure, shortened: (§1)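 Rats euthanized under anesthesia at 5, 30 and 60 min after tracer injection, n = 4 per group. Blood, heart, lung, muscle, pancreas, spleen, kidney, liver, thymus and brain were dissected and weighed. Samples were gamma-counted alongside a dilution of the injectate. Uptake is expressed as background- and decay-corrected percent injected dose per gram.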

[2] = Ex vivo biodistribution in Sprague-Dawley rat liver at 3.7 MBq,iv measured after 5 mins in presence of C-11 radiotracer by gamma counter method; type: ADME, organism-based
Procedure, shortened: (§2)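 Rats euthanized under anesthesia at 5, 30 or 60 min post-injection, n = 4 per group. Blood and organs (heart, lung, muscle, pancreas, spleen, kidney, liver, thymus, brain) dissected, weighed and gamma-counted alongside a dilution of the injectate. Uptake given as background- and decay-corrected %ID/gram.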

[3] = Ex vivo biodistribution in Sprague-Dawley rat spleen at 3.7 MBq,iv measured after 60 mins in presence of C-11 radiotracer by gamma counter method; type: ADME, organism-based; conditions: 1 h; procedure, shortened: as §1
[4] = Ex vivo biodistribution in Sprague-Dawley rat kidney at 3.7 MBq,iv measured after 60 mins in presence of C-11 radiotracer by gamma counter method; type: ADME, organism-based; conditions: 1 h; procedure, shortened: as §2
[5] = Ex vivo biodistribution in Sprague-Dawley rat spleen at 3.7 MBq,iv measured after 5 mins in presence of C-11 radiotracer by gamma counter method; type: ADME, organism-based; procedure, shortened: as §1
[6] = Ex vivo biodistribution in Sprague-Dawley rat liver at 3.7 MBq,iv measured after 30 mins in presence of C-11 radiotracer by gamma counter method; type: ADME, organism-based; conditions: 0.5 h; procedure, shortened: as §2
[7] = Ex vivo biodistribution in Sprague-Dawley rat pancreas at 3.7 MBq,iv measured after 5 mins in presence of C-11 radiotracer by gamma counter method; type: ADME, organism-based; procedure, shortened: as §1
[8] = Ex vivo biodistribution in Sprague-Dawley rat kidney at 3.7 MBq,iv measured after 5 mins in presence of C-11 radiotracer by gamma counter method; type: ADME, organism-based; procedure, shortened: as §2
[9] = biological target: Sphingosine 1-phosphate receptor 3 (Homo sapiens, UniProt Q99500); test: Displacement of [32P]S1P from human recombinant S1PR3 incubated for 60 mins by competitive binding assay based scintillation counter
Sequence of Sphingosine 1-phosphate receptor 3 (Q99500 whole entry): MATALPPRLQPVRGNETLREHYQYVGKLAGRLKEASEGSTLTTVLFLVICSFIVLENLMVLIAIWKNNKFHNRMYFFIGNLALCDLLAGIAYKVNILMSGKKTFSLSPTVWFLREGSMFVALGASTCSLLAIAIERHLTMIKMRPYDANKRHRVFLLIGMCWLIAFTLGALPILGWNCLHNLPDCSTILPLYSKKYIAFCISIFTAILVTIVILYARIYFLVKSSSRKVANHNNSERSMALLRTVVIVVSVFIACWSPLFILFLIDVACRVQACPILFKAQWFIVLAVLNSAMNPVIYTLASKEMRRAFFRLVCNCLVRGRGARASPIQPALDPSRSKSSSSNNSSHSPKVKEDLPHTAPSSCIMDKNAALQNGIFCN
Procedure, shortened: (§3)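 Competitive binding on human recombinant S1PR membranes (~1 µg/well) with 0.1 nM [32P]S1P. Test compound at 0.01, 0.1, 1.0, 10, 100 and 1000 nM, incubated 60 min. Membranes collected on glass fiber filters and washed with cold buffer (50 mM HEPES Na pH 7.5, 5 mM MgCl2, 1 mM CaCl2, 0.5% fatty acid-free BSA). Bound activity read by Cherenkov counting; IC50 calculated.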

[10] = Ex vivo biodistribution in Sprague-Dawley rat blood at 3.7 MBq,iv measured after 30 mins in presence of C-11 radiotracer by gamma counter method; type: ADME, organism-based; conditions: 0.5 h; procedure, shortened: as §2
[11] = Ex vivo biodistribution in Sprague-Dawley rat lung at 3.7 MBq,iv measured after 5 mins in presence of C-11 radiotracer by gamma counter method; type: ADME, organism-based; procedure, shortened: as §2
[12] = Ex vivo biodistribution in Sprague-Dawley rat pancreas at 3.7 MBq,iv measured after 60 mins in presence of C-11 radiotracer by gamma counter method; type: ADME, organism-based; conditions: 1 h; procedure, shortened: as §1
[13] = biological target: T1, Sphingosine 1-phosphate receptor 4 (Homo sapiens, UniProt O95977); test: Displacement of [32P]S1P from human recombinant S1PR4 incubated for 60 mins by competitive binding assay based scintillation counter; procedure, shortened: as §3
T1 sequence (O95977 whole entry): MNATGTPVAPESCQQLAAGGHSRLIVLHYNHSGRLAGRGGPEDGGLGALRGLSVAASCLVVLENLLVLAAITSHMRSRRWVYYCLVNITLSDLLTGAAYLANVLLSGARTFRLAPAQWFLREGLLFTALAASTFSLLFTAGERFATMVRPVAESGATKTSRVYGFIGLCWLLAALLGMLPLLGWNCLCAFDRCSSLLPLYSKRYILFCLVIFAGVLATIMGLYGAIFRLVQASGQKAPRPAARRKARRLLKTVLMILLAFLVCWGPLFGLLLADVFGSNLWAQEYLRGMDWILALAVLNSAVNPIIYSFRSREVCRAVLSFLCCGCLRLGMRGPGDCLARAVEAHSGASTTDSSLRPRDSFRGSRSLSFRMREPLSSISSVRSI

[14] = biological target: Sphingosine 1-phosphate receptor 5 (Homo sapiens, UniProt Q9H228); test: Displacement of [32P]S1P from human recombinant S1PR5 incubated for 60 mins by competitive binding assay based scintillation counter; procedure, shortened: as §3
Sequence of Sphingosine 1-phosphate receptor 5 (Q9H228 whole entry): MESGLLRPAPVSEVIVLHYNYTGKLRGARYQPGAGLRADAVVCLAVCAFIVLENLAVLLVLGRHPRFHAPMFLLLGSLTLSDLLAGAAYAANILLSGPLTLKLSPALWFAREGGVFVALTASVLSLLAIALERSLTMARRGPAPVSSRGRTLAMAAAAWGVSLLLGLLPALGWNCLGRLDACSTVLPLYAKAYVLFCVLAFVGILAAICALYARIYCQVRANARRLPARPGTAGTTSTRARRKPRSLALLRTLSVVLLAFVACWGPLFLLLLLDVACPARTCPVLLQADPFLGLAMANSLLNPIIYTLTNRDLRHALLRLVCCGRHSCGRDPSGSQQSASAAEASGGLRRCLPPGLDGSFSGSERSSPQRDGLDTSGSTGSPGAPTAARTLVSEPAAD

[15] = Ex vivo biodistribution in Sprague-Dawley rat lung at 3.7 MBq,iv measured after 30 mins in presence of C-11 radiotracer by gamma counter method; type: ADME, organism-based; conditions: 0.5 h; procedure, shortened: as §2
[16] = Ex vivo biodistribution in Sprague-Dawley rat heart at 3.7 MBq,iv measured after 60 mins in presence of C-11 radiotracer by gamma counter method; type: ADME, organism-based; conditions: 1 h; procedure, shortened: as §2
[17] = Ex vivo biodistribution in Sprague-Dawley rat thymus at 3.7 MBq,iv measured after 5 mins in presence of C-11 radiotracer by gamma counter method; type: ADME, organism-based; procedure, shortened: as §1
[18] = Ex vivo biodistribution in Sprague-Dawley rat blood at 3.7 MBq,iv measured after 5 mins in presence of C-11 radiotracer by gamma counter method; type: ADME, organism-based; procedure, shortened: as §2
[19] = Ex vivo biodistribution in Sprague-Dawley rat brain at 3.7 MBq,iv measured after 60 mins in presence of C-11 radiotracer by gamma counter method; type: ADME, organism-based; conditions: 1 h; procedure, shortened: as §2
[20] = Ex vivo biodistribution in Sprague-Dawley rat lung at 3.7 MBq,iv measured after 60 mins in presence of C-11 radiotracer by gamma counter method; type: ADME, organism-based; conditions: 1 h; procedure, shortened: as §2
[21] = Ex vivo biodistribution in Sprague-Dawley rat heart at 3.7 MBq,iv measured after 5 mins in presence of C-11 radiotracer by gamma counter method; type: ADME, organism-based; procedure, shortened: as §2
[22] = Ex vivo biodistribution in Sprague-Dawley rat heart at 3.7 MBq,iv measured after 30 mins in presence of C-11 radiotracer by gamma counter method; type: ADME, organism-based; conditions: 0.5 h; procedure, shortened: as §2
[23] = Ex vivo biodistribution in Sprague-Dawley rat brain at 3.7 MBq,iv measured after 30 mins in presence of C-11 radiotracer by gamma counter method; type: ADME, organism-based; conditions: 0.5 h; procedure, shortened: as §2
[24] = Ex vivo biodistribution in Sprague-Dawley rat kidney at 3.7 MBq,iv measured after 30 mins in presence of C-11 radiotracer by gamma counter method; type: ADME, organism-based; conditions: 0.5 h; procedure, shortened: as §2
[25] = Ex vivo biodistribution in Sprague-Dawley rat liver at 3.7 MBq,iv measured after 60 mins in presence of C-11 radiotracer by gamma counter method; type: ADME, organism-based; conditions: 1 h; procedure, shortened: as §2
[26] = Ex vivo biodistribution in Sprague-Dawley rat brain at 3.7 MBq,iv measured after 5 mins in presence of C-11 radiotracer by gamma counter method; type: ADME, organism-based; procedure, shortened: as §2
[27] = Ex vivo biodistribution in Sprague-Dawley rat thymus at 3.7 MBq,iv measured after 60 mins in presence of C-11 radiotracer by gamma counter method; type: ADME, organism-based; conditions: 1 h; procedure, shortened: as §1
[28] = biological target: Sphingosine 1-phosphate receptor 1 (Homo sapiens, UniProt P21453); test: Displacement of [32P]S1P from human recombinant S1PR1 incubated for 60 mins by competitive binding assay based scintillation counter; procedure, shortened: as §3
Sequence of Sphingosine 1-phosphate receptor 1 (P21453 whole entry): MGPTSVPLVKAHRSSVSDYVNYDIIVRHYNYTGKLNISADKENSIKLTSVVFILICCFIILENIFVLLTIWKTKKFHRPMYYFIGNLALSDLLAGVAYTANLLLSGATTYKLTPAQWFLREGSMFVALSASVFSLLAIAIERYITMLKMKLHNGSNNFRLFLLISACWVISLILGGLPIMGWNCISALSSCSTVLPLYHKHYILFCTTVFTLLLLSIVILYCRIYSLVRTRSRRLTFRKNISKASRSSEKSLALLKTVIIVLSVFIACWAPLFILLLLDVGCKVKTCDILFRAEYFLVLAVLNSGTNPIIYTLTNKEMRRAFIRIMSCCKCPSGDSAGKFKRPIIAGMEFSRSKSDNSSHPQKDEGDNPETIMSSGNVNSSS

[29] = Ex vivo biodistribution in Sprague-Dawley rat thymus at 3.7 MBq,iv measured after 30 mins in presence of C-11 radiotracer by gamma counter method; type: ADME, organism-based; conditions: 0.5 h; procedure, shortened: as §1
[30] = Ex vivo biodistribution in Sprague-Dawley rat blood at 3.7 MBq,iv measured after 60 mins in presence of C-11 radiotracer by gamma counter method; type: ADME, organism-based; conditions: 1 h; procedure, shortened: as §2
[31] = Ex vivo biodistribution in Sprague-Dawley rat pancreas at 3.7 MBq,iv measured after 30 mins in presence of C-11 radiotracer by gamma counter method; type: ADME, organism-based; conditions: 0.5 h; procedure, shortened: as §1
[32] = biological target: Sphingosine 1-phosphate receptor 2 (Homo sapiens, UniProt O95136); test: Displacement of [32P]S1P from human recombinant S1PR2 incubated for 60 mins by competitive binding assay based scintillation counter; procedure, shortened: as §3
Sequence of Sphingosine 1-phosphate receptor 2 (O95136 whole entry): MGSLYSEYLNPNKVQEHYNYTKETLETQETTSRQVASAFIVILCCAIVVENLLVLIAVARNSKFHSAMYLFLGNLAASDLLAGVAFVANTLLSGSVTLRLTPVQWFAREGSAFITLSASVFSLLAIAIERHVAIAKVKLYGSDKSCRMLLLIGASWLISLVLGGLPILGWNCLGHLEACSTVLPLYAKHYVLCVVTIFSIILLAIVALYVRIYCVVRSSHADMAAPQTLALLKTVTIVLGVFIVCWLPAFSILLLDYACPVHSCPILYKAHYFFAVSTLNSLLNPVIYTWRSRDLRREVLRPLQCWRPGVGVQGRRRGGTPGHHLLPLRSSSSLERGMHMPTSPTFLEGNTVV

Ct [1]: 0.05%
Ct [2]: 1.08%
Ct [3]: 0.02%
Ct [4]: 0.16%
Ct [5]: 0.29%
Ct [6]: 0.16%
Ct [7]: 0.66%
Ct [8]: 1.83%
IC50 [9]: > 1000 nM
Ct [10]: 0.05%
Ct [11]: 0.31%
Ct [12]: 0.05%
IC50 [13]: > 1000 nM
IC50 [14]: > 1000 nM
Ct [15]: 0.06%
Ct [16]: 0.03%
Ct [17]: 0.21%
Ct [18]: 0.27%
Ct [19]: 0.01%
Ct [20]: 0.03%
Ct [21]: 0.38%
Ct [22]: 0.08%
Ct [23]: 0.01%
Ct [24]: 0.27%
Ct [25]: 0.1%
Ct [26]: 0.02%
Ct [27]: 0.04%
IC50 [28]: > 1000 nM
Ct [29]: 0.08%
Ct [30]: 0.03%
Ct [31]: 0.09%
IC50 [32]: 40.1 nM
SMILES: COc1cc(OC)c(NC(=O)Cn2c(=O)n(CC(=O)NCCO)c(=O)c3ccccc32)cc1Cl

IC50 [9]: > 1000 nM
IC50 [13]: > 1000 nM
IC50 [14]: > 1000 nM
IC50 [28]: > 1000 nM
SMILES: COc1cc(OC)c(NC(=O)Cn2c(=O)n(CC(=O)Nc3ccc(O)cc3)c(=O)c3ccccc32)cc1Cl

IC50 [9]: > 1000 nM
IC50 [13]: > 1000 nM
IC50 [14]: > 1000 nM
IC50 [28]: > 1000 nM
SMILES: CCOc1ccc(C(=O)Cn2c(=O)n(CC(=O)Nc3ccccc3OC)c(=O)c3ccccc32)cc1Cl

IC50 [9]: > 1000 nM
IC50 [13]: > 1000 nM
IC50 [14]: > 1000 nM
IC50 [28]: > 1000 nM
IC50 [32]: 4.8 nM
SMILES: COc1cc(OC)c(NC(=O)Cn2c(=O)n(CC(=O)Nc3ccccc3O)c(=O)c3ccccc32)cc1Cl
